pIC50: −log10 of the molar value. Calls of active or inactive are those of the source. No cut-off for these calls is given here.
Key:
Mus musculus = test: Antifibrotic activity in CCl4-induced BALB/c mouse model of liver fibrosis assessed as reduction in liver fibrosis area at 5 to 15 mg/kg, po administered once daily at week 4 to 6 by alpha-SMA staining based microscopy; format: functional, organism-based
In short: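 Female BALB/c mice given CCl4 i.p. (1 mL/kg of 25% CCl4 in olive oil) twice weekly for 6 weeks; sacrificed 48 h after last dose. Test articles oral, once daily: prophylactic weeks 1-6 or therapeutic weeks 4-6; imatinib control 50 mg/kg daily weeks 1-6. One formalin-fixed liver lobe stained for Picro Sirius Red and α-SMA; fibrotic area as % of total liver area; mean ± SEM, one-way ANOVA with Dunnett's test.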

[1] = Stability in human plasma assessed as half life
Lysyl oxidase homolog 2 = molecular target: T1, Lysyl oxidase homolog 2 (Mus musculus, UniProt P58022); test: Inhibition of recombinant mouse C-terminal His-tagged LOLX2 (26-776 residues) expressed in mouse myeloma cells using putrescine as substrate preincubated with enzyme for 30 mins followed by substrate addition and measured every 2.5 mins for 30 mins by Amplex-Red oxidation assay
T1 sequence (P58022 whole entry): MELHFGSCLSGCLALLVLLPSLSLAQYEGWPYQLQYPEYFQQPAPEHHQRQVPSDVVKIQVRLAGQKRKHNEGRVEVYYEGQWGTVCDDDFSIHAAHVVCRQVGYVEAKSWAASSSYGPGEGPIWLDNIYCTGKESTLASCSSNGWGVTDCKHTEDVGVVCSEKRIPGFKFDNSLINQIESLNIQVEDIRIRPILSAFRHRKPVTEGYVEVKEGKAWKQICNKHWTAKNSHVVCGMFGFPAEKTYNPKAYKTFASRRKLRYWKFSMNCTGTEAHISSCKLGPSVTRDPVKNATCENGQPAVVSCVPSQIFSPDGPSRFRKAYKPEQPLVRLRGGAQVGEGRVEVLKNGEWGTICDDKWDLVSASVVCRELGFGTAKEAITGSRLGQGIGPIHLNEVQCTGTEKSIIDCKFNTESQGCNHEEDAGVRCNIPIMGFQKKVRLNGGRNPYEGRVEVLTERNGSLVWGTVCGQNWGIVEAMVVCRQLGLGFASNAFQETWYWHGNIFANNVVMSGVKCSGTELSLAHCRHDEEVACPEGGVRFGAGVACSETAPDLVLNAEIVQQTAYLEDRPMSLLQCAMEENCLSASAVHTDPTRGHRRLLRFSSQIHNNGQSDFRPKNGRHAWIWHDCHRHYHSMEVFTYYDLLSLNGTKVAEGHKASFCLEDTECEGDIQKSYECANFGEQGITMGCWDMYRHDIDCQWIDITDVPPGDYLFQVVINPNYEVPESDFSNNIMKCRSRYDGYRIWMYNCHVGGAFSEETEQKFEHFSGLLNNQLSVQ
In short: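 LOXL2 enzyme preincubated with compound for 30 min at 37 °C, then Amplex Red (120 µM) / HRP (1.5 U/mL) mix containing 5 mM putrescine added. Buffer: 1.2 M urea, 50 mM sodium borate, pH 8.2. H2O2 fluorescence (ex 565/em 590) read every 2.5 min for 30 min at 37 °C; BAPN 100 µM as positive control; n≥2.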

[2] = Protein binding in human plasma; format: ADME, cell-free; conditions: read-out: PPB (converted)

half-life [1] | pIC50 (Lysyl oxidase homolog 2) | fraction unbound [2] | Structure (SMILES) | inhibition (Mus musculus)
 |  |  | CCOC(=O)c1ccc2c(c1)c(-c1cccc(S(=O)(=O)N(C)C)c1)c(C)n2C/C(F)=C/CN.Cl | Active
> 2 h | 8.22 | 0.08 | Cc1c(-c2cccc(S(=O)(=O)N(C)C)c2)c2cc(C(=O)O)ccc2n1C/C(F)=C/CN.Cl | 
